# Test results from ChEMBL document CHEMBL1123247, “Nucleoside conjugates. 7. Synthesis and antitumor activity of 1-beta-D-arabinofuranosylcytosine conjugates of ether lipids” (J Med Chem, 1986).
# How the values were obtained:
# L1210 [1] = experiment: Antitumor activity was determined against the ip implanted L1210 leukemia in mice by percent median survival rate (treated/control) at 80 mg/kg (treatment of 1-5qd schedule) dosage; 25.5/7.0; format: functional, Mus musculus; details: route intraperitoneal
# Procedure, shortened: (§1)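 DBA/2J mice, 23-28 g, in groups of 6, were inoculated ip with 1×10^6 L1210 cells on day 0. Dosing was ip starting 24 h later on the stated daily schedules. Conjugates were given as sonicated solutions and reference prodrugs as suspensions in 0.9% NaCl with 0.5% Tween-80. Mice were observed daily until death or 45 days. Median survival T/C was calculated from survivors per NCI protocols.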
# L1210 [2] = experiment: Antitumor activity was determined against the ip implanted L1210 leukemia in mice by change in […] at 80 mg/kg (treatment of 1-5qd schedule) dosage; format: functional, Mus musculus; details: route intraperitoneal
# Procedure, shortened: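 DBA/2J mice, 6 per group (wt 23-28 g), inoculated ip with 1×10^6 L1210 cells on day 0. Treatment was given ip in 0.9% NaCl with 0.5% Tween-80, starting 24 h later. Weight change was taken on day 8. Mice were observed daily until death or 45 days. Median survival T/C and %ILS = (T/C − 1) × 100 came from survivors per NCI protocols, and 45-day survivors were counted.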
# L1210 (mouse) = experiment: Antitumor activity was determined against the ic implanted L1210 lymphoid leukemia in mice by change in […] at 500 mg/kg (treatment of 1qd schedule) dosage
# L1210 [3] = experiment: Antitumor activity was determined against the ic implanted L1210 lymphoid leukemia in mice by range in survival days at 500 mg/kg (treatment of 1qd schedule) dosage; Range is 18-23
# P388 [4] = experiment: Antitumor activity was determined against the ip implanted P388 leukemia in mice by change in […] at 60 mg/kg (treatment of 1-5qd schedule) dosage; format: functional, Mus musculus; details: route intraperitoneal
# Procedure, shortened: (§2)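 P388 leukemia, 1×10^6 cells implanted ip on day 0 into DBA/2J mice, groups of 6 (wt 23-33 g). Dosing ip started 24 h post-inoculation, vehicle 0.9% NaCl containing 0.5% Tween-80. Animals were observed daily until death or 45 days. Outputs were weight change, median survival T/C from survivors per NCI protocols, and %ILS = (T/C − 1) × 100.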
# P388 [5] = experiment: Antitumor activity was determined against the ip implanted P388 leukemia in mice by percent median survival rate (treated/control) at 60 mg/kg (treatment of 1-5qd schedule) dosage; >45.0/11.0; format: functional, Mus musculus; details: route intraperitoneal
# L1210 [6] = experiment: Antitumor activity was determined against the ip implanted L1210 leukemia in mice by range in survival days at 400 mg/kg (treatment of 1qd schedule) dosage; Range is 20-33; format: functional, Mus musculus; details: route intraperitoneal; procedure, shortened: as §1
# P388 [7] = experiment: Antitumor activity was determined against the ip implanted P388 leukemia in mice by range in survival days at 200 mg/kg (treatment of 1-5qd schedule) dosage; Range is 22-24; format: functional, Mus musculus; details: route intraperitoneal
# L1210 [8] = experiment: Antitumor activity was determined against the ip implanted L1210 leukemia in mice by percent increase in life span at 200 mg/kg (treatment of 1-5qd schedule) dosage; format: functional, Mus musculus; details: route intraperitoneal
# Procedure, shortened: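 DBA/2J mice in groups of 6 (wt 23-28 g) were inoculated ip with 1×10^6 L1210 cells on day 0. Dosing was ip from 24 h, in 0.9% NaCl with 0.5% Tween-80 (conjugates sonicated), across a range of doses. Mice were observed daily until death or 45 days. Median T/C was computed from survivors per NCI protocols, and ILS = (T/C − 1)×100.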
# L1210 [9] = experiment: Antitumor activity was determined against the ic implanted L1210 lymphoid leukemia in mice by percent increase in life span at 300 mg/kg (treatment of 1-5qd schedule) dosage; format: functional, Mus musculus
# Procedure, shortened: (§3)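 DBA/2J mice, groups of 6 (26-32 g), got 1 × 10^5 L1210 cells ic on day 0. Dosing was ip starting 24 h later, as a sonicated solution or suspension in 0.9% NaCl with 0.5% Tween-80, over a wide dose range. Mice were followed daily until death. Median survival T/C was taken from survivors per NCI protocols, and ILS = (T/C − 1) × 100. Active range means doses giving ILS ≥25%; optimal dose means greatest ILS.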
# L1210 [10] = experiment: Antitumor activity was determined against the ic implanted L1210 lymphoid leukemia in mice by range in survival days at 300 mg/kg (treatment of 1-5qd schedule) dosage; Range is 15-18; format: functional, Mus musculus
# L1210 [11] = experiment: Antitumor activity against ip implanted L1210 leukemia in mice expressed as active dose range (1-5qd treatment schedule) required to produce increase in life span by >25% was determined; 60-100; format: functional, Mus musculus
# Procedure, shortened: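 DBA/2J mice, groups of 6 (23-28 g), were inoculated ip with 1 × 10^6 L1210 cells on day 0. Dosing was ip from 24 h, in 0.9% NaCl with 0.5% Tween-80 (sonicated solution or suspension). Mice were observed daily until death or day 45. Median survival T/C followed NCI protocols, and ILS = (T/C − 1) × 100. Active range means doses giving ILS ≥25%; optimal dose means greatest ILS.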
# P388 [12] = experiment: Antitumor activity was determined against the ip implanted P388 leukemia in mice by percent median survival rate (treated/control) at 500 mg/kg (treatment of 1qd schedule) dosage; >45.0/11.0; format: functional, Mus musculus; details: route intraperitoneal
# L1210 [13] = experiment: Antitumor activity was determined against the ip implanted L1210 leukemia in mice by median survival time at 100 mg/kg (treatment of 1-5qd schedule) dosage; 23.0/7.0; details: route intraperitoneal
# P388 [14] = experiment: Antitumor activity was determined against the ip implanted P388 leukemia in mice by change in […] at 500 mg/kg (1 qd treatment schedule) dosage; format: functional, Mus musculus; details: route intraperitoneal; procedure, shortened: as §2
# L1210 [15] = experiment: Antitumor activity was determined against the ip implanted L1210 leukemia in mice by range in survival days at 40 mg/kg (treatment of 1-5qd schedule) dosage; 24->45; format: functional, Mus musculus; details: route intraperitoneal; procedure, shortened: as §1
# L1210 [16] = experiment: Antitumor activity was determined against the ic implanted L1210 lymphoid leukemia in mice by change in […] at 133 mg/kg (1,5,9qd treatment schedule) dosage; format: functional, Mus musculus
# Procedure, shortened: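 DBA/2J mice, 6 per group (wt 26-32 g), inoculated ic with 1×10^5 L1210 cells on day 0. Dosing ip began 24 h after inoculation, with a sonicated solution or suspension in 0.9% NaCl containing 0.5% Tween-80, given over a range of doses. Animals were followed daily until death. Body weight change, median survival T/C, and %ILS = (T/C − 1) × 100 were computed from survivors per NCI protocols.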
# L1210 [17] = experiment: Antitumor activity was determined against the ic implanted L1210 lymphoid leukemia in mice by percent increase in life span at 80 mg/kg (1-5qd treatment schedule) dosage; format: functional, Mus musculus; procedure, shortened: as §3
# L1210 [18] = experiment: Antitumor activity was determined against the ip implanted L1210 leukemia in mice by range in survival days at 300 mg/kg (treatment of 1qd schedule) dosage; Range is 14->45; format: functional, Mus musculus; details: route intraperitoneal; procedure, shortened: as §1
# L1210 [19] = experiment: Antitumor activity was determined against the ic implanted L1210 lymphoid leukemia in mice by median survival time at 133 mg/kg (1,5,9qd treatment schedule) dosage; 20.0/8.0
smiles,measurement,setting,value
CCCCCCCCCCCCCCCCOCC(COP(=O)(O)OP(=O)(O)OC[C@H]1O[C@@H](n2ccc(N)nc2=O)[C@@H](O)[C@@H]1O)OC(=O)CCCCCCCCCCCCCCC (mixture of isomers),T/C,L1210 [1],25.5%
same,Weight change,L1210 [2],0.33 g mouse-1
same,Weight change,L1210 (mouse),-2.07 g mouse-1
same,Range,L1210 [3],18
same,Weight change,P388 [4],-3.3 g mouse-1
same,T/C,P388 [5],>45%
same,Range,L1210 [6],20
Nc1ccn([C@@H]2O[C@H](CO)[C@@H](O)[C@@H]2O)c(=O)n1 [CYTARABINE],Range,P388 [7],22
same,ILS,L1210 [8],143
same,ILS,L1210 [9],129
same,Range,L1210 [10],15
CCCCCCCCCCCCCCCCCCOCC(COP(=O)(O)OP(=O)(O)OC[C@H]1O[C@@H](n2ccc(N)nc2=O)[C@@H](O)[C@@H]1O)OC(=O)CCCCCCCCCCCCCCC (mixture of isomers),Active dose range,L1210 [11],60 mg/kg/day
same,T/C,P388 [12],>45%
same,median survival time,L1210 [13],23 days
CCCCCCCCCCCCCCCC(=O)OC[C@H](COP(=O)(O)OP(=O)(O)OC[C@H]1O[C@@H](n2ccc(N)nc2=O)[C@@H](O)[C@@H]1O)OC(=O)CCCCCCCCCCCCCCC,Weight change,P388 [14],-0.07 g mouse-1
same,Range,L1210 [15],24
same,Weight change,L1210 [16],-1.11 g mouse-1
same,ILS,L1210 [17],175
same,Range,L1210 [18],14
same,median survival time,L1210 [19],20 days
